Here are results for twelve compounds from ChEMBL document CHEMBL3870351, “Synthesis of 2-methyl-1,4-naphthoquinones with higher gamma-glutamyl carboxylase activity than MK-4 both in vitro and in vivo” (Bioorg Med Chem Lett, 2017).

Calls of active or inactive are those of the source. No cut-off for these calls is given here.

Data set [1] is described as follows: Cytotoxicity against human MG63 cells assessed as decrease in cell viability up to 500 nM by MTT assay. The following applies: mg-63. The class given is toxicity, cell-based. The procedure, abridged: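 MG63 cells; cell viability measured with compounds at concentrations up to 500 nM.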
(Tetrazolium assays rely on reduction of a dye to a coloured formazan, in cell work by metabolically active cells.)

The target of data set [2] is T1, Vitamin K-dependent gamma-carboxylase (Homo sapiens) (UniProt P38435).
T1 sequence (whole entry): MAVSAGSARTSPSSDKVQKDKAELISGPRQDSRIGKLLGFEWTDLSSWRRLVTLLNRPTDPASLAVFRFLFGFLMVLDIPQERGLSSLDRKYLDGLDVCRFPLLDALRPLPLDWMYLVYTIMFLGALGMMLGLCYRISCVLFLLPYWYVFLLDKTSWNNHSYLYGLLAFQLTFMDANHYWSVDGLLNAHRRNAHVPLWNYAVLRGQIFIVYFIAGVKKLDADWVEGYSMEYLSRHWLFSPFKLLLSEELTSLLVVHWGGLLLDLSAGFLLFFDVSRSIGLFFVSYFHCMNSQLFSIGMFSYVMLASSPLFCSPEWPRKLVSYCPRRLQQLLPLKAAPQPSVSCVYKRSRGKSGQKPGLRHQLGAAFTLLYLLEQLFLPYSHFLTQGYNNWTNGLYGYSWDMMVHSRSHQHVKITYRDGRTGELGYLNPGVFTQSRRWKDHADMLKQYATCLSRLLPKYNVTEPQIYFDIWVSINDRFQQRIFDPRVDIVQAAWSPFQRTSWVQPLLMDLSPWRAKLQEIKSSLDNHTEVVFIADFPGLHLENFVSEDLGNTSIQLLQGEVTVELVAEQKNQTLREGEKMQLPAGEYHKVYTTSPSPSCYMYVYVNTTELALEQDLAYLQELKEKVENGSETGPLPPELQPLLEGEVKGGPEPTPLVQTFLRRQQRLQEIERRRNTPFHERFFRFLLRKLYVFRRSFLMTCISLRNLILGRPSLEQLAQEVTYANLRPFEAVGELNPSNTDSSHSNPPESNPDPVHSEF
In words: Activation of gamma-glutamyl carboxylase in human MG63 cells assessed as increase in carboxylated osteocalcin level at 50 nM after 72 hrs by enzyme immuno assay. The format is cell-based. The following applies: MG-63. In short, it runs like this: (§1)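 Human osteosarcoma MG63 cells; uncarboxylated (ucOC) and carboxylated (cOC) osteocalcin measured in culture media/supernatants; untreated controls received no vitamin K or analogue; run in triplicate.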

For data set [3], the target named is T1, Vitamin K-dependent gamma-carboxylase (Homo sapiens). In words: Activation of gamma-glutamyl carboxylase in human MG63 cells assessed as reduction in un-carboxylated osteocalcin level at 50 nM after 72 hrs by enzyme immuno assay. The class given is cell-based. The following applies: MG-63. In short, it runs like this:
as §1

For data set [4], the species on record is Rattus norvegicus. In words: Restoration of prothrombin activity in vitamin-K deficient diet fed Wistar-Kyoto rat assessed as plasma prothrombin level at 5 ug/g of food for 2 days by one-stage PT-based clotting assay (reference value: 60%). The format is functional.
For data set [5], the species on record is Rattus norvegicus. The data set can be described thus: Restoration of prothrombin activity in vitamin-K deficient diet fed Wistar-Kyoto rat assessed as plasma prothrombin level at 5 ug/g of food for 5 days by one-stage PT-based clotting assay (reference value: 60%). The class given is functional.
The species named for data set [6] is Rattus norvegicus. In words: Toxicity in vitamin-K deficient diet fed Wistar-Kyoto rat assessed as change in body weight at 0.5 ug/g of food for 5 days. The class given is organism-based. The following applies: in vivo, po, 120 h.
For data set [7], the species on record is Rattus norvegicus. The data set can be described thus: Toxicity in vitamin-K deficient diet fed Wistar-Kyoto rat assessed as change in body weight at 5 ug/g of food for 2 to 5 days. The class given is organism-based. The following applies: in vivo, po.

In the case of `CCOC(=O)CC1=C(C)C(=O)c2ccccc2C1=O`, in data set [1], the Activity entry is on record as “Non-Toxic”. Further, the outcome in data set [2] and in data set [3] was Active.

As to `CC1=CC(=O)c2ccccc2C1=O` [MENADIONE], the Activity entry in data set [1] was “Non-Toxic”.

Take `CC(C)=CCC/C(C)=C/CC/C(C)=C/CC/C(C)=C/CC1=C(C)C(=O)c2ccccc2C1=O`: the result in data set [2] and in data set [3] was Active.

With `CCCCCCCCCCCCCCCCCCNC(=O)CC1=C(C)C(=O)c2ccccc2C1=O`, in data set [1], the Activity result was “Non-Toxic”. Also, the outcome in data set [3] was Active.

Consider `CC1=C(CC(=O)O)C(=O)c2ccccc2C1=O`, for which the Activity entry in data set [1] is “Non-Toxic”. Further, the result in data set [2] and in data set [3] was Active.

Regarding `CC1=C(Br)C(=O)c2ccccc2C1=O`, the Activity result in data set [1] is “Non-Toxic”.

As to `COc1c(C)c(Br)c(OC)c2ccccc12`, the Activity result in data set [1] is recorded as “Non-Toxic”.

On to `CCCCCCCCCCCCCCNC(=O)CC1=C(C)C(=O)c2ccccc2C1=O`, for which the Activity entry is “Non-Toxic” in data set [1]; 107% in data set [4]; 106% in data set [5]; “Non-Toxic” in data set [6]; “Non-Toxic” in data set [7]. For the same compound, the result in data set [2] and in data set [3] was Active.

Regarding `COc1c(C)c(CC(=O)O)c(OC)c2ccccc12`, the Activity entry in data set [1] was “Non-Toxic”. In addition, the outcome in data set [2] and in data set [3] was Active.

Turning to `CCCCCCCCCCCCCCCCNC(=O)CC1=C(C)C(=O)c2ccccc2C1=O`, the Activity entry in data set [1] is reported as “Non-Toxic”. The outcome in data set [2] and in data set [3] was Active.

Turning to `CCCCCCCCCCCCCCCCCNC(=O)CC1=C(C)C(=O)c2ccccc2C1=O`, in data set [1], the Activity result is reported as “Non-Toxic”. The outcome in data set [3] was Active.

As to `CCOC(=O)Cc1c(C)c(OC)c2ccccc2c1OC`, the Activity result in data set [1] is “Non-Toxic”.
